The source made the active and inactive calls. The rule behind the calls is not given here.
Assays:
[1] = Cytotoxicity against human Jurkat T cells assessed as appearance of late apoptotic cells at 25 uM after 24 hrs by annexin V-FLUOS/propidium iodide staining-based flow cytometric analysis; type: cell-based
In short: (§1)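 Jurkat T lymphocytes kept at 37 °C, 5% CO2 in RPMI1640 with 10% FBS and 1% streptomycin/penicillin. Exposed to 25 μM compound for 24 h, then stained with annexin-V-FLUOS and propidium iodide and read by flow cytometry. Viable cells are negative for both stains.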

[2] = Cytotoxicity against human Jurkat T cells assessed as appearance of early apoptotic cells at 25 uM after 24 hrs by annexin V-FLUOS/propidium iodide staining-based flow cytometric analysis; type: cell-based; in short: as §1
[3] = Cytotoxicity against human Jurkat T cells assessed as appearance of viable cells at 25 uM after 24 hrs by annexin V-FLUOS/propidium iodide staining-based flow cytometric analysis; type: cell-based; settings: read-out: Activity; in short: as §1
[4] = Cytotoxicity against human Jurkat T cells assessed as appearance of necrotic cells at 25 uM after 24 hrs by annexin V-FLUOS/propidium iodide staining-based flow cytometric analysis; type: cell-based; in short: as §1
[5] = biological target: T1, Nuclear factor NF-kappa-B p105 subunit (Homo sapiens) (UniProt P19838); assay: Inhibition of TNF-alpha-stimulated NF-kappaB p50 (unknown origin) expressed in HEK293 cells at 1 to 100 uM preincubated for 4 hrs followed by TNF-alpha challenge measured after 24 hrs by secreted alkaline phosphatase reporter assay; type: cell-based
T1 sequence (whole entry): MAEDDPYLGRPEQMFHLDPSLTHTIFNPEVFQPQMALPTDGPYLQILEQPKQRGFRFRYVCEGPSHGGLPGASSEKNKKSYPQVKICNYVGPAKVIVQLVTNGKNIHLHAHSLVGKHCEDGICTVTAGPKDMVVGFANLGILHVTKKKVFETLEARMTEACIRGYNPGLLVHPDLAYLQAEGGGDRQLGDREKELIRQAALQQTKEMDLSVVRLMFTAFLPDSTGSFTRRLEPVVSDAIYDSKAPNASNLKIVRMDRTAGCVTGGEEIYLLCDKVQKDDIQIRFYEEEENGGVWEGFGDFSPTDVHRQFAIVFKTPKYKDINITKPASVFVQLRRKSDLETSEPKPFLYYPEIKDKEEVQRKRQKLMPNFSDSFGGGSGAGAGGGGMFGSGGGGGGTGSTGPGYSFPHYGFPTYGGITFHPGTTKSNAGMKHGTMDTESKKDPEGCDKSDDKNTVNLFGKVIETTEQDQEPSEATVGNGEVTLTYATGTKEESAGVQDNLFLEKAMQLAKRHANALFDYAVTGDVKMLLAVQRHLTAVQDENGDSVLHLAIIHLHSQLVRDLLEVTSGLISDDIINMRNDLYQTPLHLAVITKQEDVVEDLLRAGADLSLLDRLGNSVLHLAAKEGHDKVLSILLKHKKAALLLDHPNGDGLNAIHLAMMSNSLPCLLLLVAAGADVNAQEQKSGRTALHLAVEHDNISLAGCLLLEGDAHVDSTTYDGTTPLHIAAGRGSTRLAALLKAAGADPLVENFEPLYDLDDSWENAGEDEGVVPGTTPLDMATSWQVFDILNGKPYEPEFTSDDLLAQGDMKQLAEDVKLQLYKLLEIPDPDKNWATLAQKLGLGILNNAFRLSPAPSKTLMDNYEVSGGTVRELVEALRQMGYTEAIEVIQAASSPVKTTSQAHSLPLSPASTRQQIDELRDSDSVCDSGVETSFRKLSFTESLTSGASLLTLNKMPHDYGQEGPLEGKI
In short: (§2)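 HEK293 stably transfected with NF-κB/SEAP, grown in DMEM/10% FBS/500 μg/mL G418 and seeded at ~2 × 10^5 cells/well to ~70% confluence. Pretreated 4 h with rising compound concentrations or 0.05% DMSO, then TNF-α 10 ng/mL for 24 h. Secreted SEAP measured by kit, with TNF-α-induced untreated cells as 100%. Quadruplicates, mean; IC50 from the concentration curve.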

[6] = biological target: T1, Nuclear factor NF-kappa-B p105 subunit (Homo sapiens); assay: Binding affinity to 6His-tagged recombinant human NF-kappaB p50 N-terminal domain expressed in Escherichia coli BL21 (DE3) up to 10:1 compound to protein molar ratio after 2 hrs by mass spectrometric analysis
In short: (§3)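 Recombinant 6His-tagged p50 NTD (E. coli BL21(DE3), Ni-NTA then Superdex 200 gel filtration, dialysed into PBS) at 20 μM, incubated with compound in PBS with 1 mM EDTA, 10 μM β-mercaptoethanol, 5% glycerol (v/v), 37 °C, 2 h. Acetic acid quench, reversed-phase column, ESI-MS at m/z 500–3000. Reaction extent scored from adduct versus unbound protein across rising molar ratios.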

[7] = Cytotoxicity against human Jurkat T cells assessed as apoptosis after 24 hrs by annexin V-FLUOS/propidium iodide staining-based flow cytometric analysis; type: cell-based; in short: as §1
[8] = biological target: T1, Nuclear factor NF-kappa-B p105 subunit (Homo sapiens); assay: (§4) Inhibition of TNF-alpha-stimulated NF-kappaB p50 (unknown origin) expressed in HEK293 cells preincubated for 4 hrs followed by TNF-alpha challenge measured after 24 hrs by secreted alkaline phosphatase reporter assay; type: cell-based; in short: as §2
[9] = biological target: T1, Nuclear factor NF-kappa-B p105 subunit (Homo sapiens); assay: Binding affinity to 6His-tagged recombinant human NF-kappaB p50 N-terminal domain expressed in Escherichia coli BL21 (DE3) up to 50:1 compound to protein molar ratio after 2 hrs by mass spectrometric analysis; in short: as §3
[10] = biological target: T2, Nuclear factor NF-kappa-B p105 subunit (Homo sapiens, UniProt P19838); assay: as §4; type: cell-based; in short: as §2
T2 sequence (P19838 whole entry): T1 sequence (whole entry)

[11] = biological target: T1, Nuclear factor NF-kappa-B p105 subunit (Homo sapiens); assay: Binding affinity to 6His-tagged recombinant human NF-kappaB p50 N-terminal domain expressed in Escherichia coli BL21 (DE3) at 4:1 compound to protein molar ratio after 2 hrs by mass spectrometric analysis; in short: as §3

SMILES	inhibition [5]	Activity [6]	inhibition [8]	Activity [9]	IC50 [10]	Activity [11]	Activity [1]	Activity [2]	viability at 24 h, 25 µM [3]	Activity [4]	Activity [7]
C=C1CC[C@@H]2[C@](C)(CO[C@@H]3O[C@H](CO)[C@@H](O)[C@H](O)[C@H]3O)CCC[C@@]2(C)[C@@H]1CCC1=CCOC1=O [NEOANDROGRAPHOLIDE]		inactive	inactive								Non-toxic
C[C@]1(CO)[C@H]2CCC(=O)[C@@H](C/C=C3/SC(=S)NC3=O)[C@]2(C)CC[C@H]1O	inactive	inactive					7.96%	6.91%	84.1%	1.05%	
C=C1CC[C@@H]2[C@](C)(CO)[C@H](O)CC[C@@]2(C)[C@@H]1C/C=C1/C(=O)OC[C@H]1O [ANDROGRAPHOLIDE]					49.6 µM		9.1%	35.3%	54.2%	1.39%	
C[C@]1(CO)[C@H]2CCC(=O)[C@@H](C/C=C3\CCOC3=O)[C@]2(C)CC[C@H]1O	inactive	inactive					5.52%	6.29%	87.9%	0.33%	
C=C1CC[C@@H]2[C@](C)(COC(C)=O)[C@H](OC(C)=O)CC[C@@]2(C)[C@@H]1C/C=C1\C=COC1=O					11.1 µM	Active	47.95%	38.24%	13.6%	0.24%	

Now from value to molecule, other results behind:

inhibition [5]	Activity [6]	inhibition [8]	Activity [9]	IC50 [10]	Activity [11]	SMILES	Activity [1]	Activity [2]	viability at 24 h, 25 µM [3]	Activity [4]	Activity [7]
inactive	inactive					C=C1CC[C@@H]2[C@](C)(CO)[C@H](O)CC[C@@]2(C)[C@@H]1C/C=C1\C=COC1=O	1.57%	15.55%	82.6%	0.3%	
inactive			Active			C=C1CC[C@@H]2[C@](C)(CO)[C@H](O)CC[C@@]2(C)[C@@H]1/C=C/C1=CCOC1=O	1.31%	10.89%	87.5%	0.25%	
	inactive	inactive				C=C1CC[C@@H]2[C@](C)(CO)[C@H](O)CC[C@@]2(C)[C@@H]1CCC1=CCOC1=O [DEOXYANDROGRAPHOLIDE]					Non-toxic

Reference: ChEMBL document CHEMBL3425410, “Specificity and inhibitory mechanism of andrographolide and its analogues as antiasthma agents on NF-κB p50” (J Nat Prod, 2015)
